Assay results: ChEMBL document CHEMBL1141839, “Antifungal jujubogenin saponins from Colubrina retusa” (1999)
In brackets after ≈: the same amount, converted by molar mass. Activity calls are given as the source filed them. The calls are words filed in the database; no cut-off is given here.

Columns and labels:
Candida albicans [1] = assay: Antifungal activity against Candida albicans at 2 ug/mL after 24 hrs; type: functional, organism-based
Outline: (§1)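 Modified NCCLS broth microdilution in 96-well format. C. albicans grown in SDB to the desired density and seeded into wells. Pure compounds tested at final 50, 10 and 2 μg/mL. Incubated 24 h at 37 °C, with growth scored at each level. MIC is the lowest tested concentration with no growth. Amphotericin B served as positive control.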

Cryptococcus neoformans [2] = assay: Antifungal activity against Cryptococcus neoformans at 2 ug/mL after 48 hrs; type: functional, organism-based
Outline: (§2)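 C. neoformans grown in Mycophil broth to the desired density, then seeded into 96-well plates (modified NCCLS microdilution). Pure compounds added at final 50, 10 and 2 μg/mL. Incubation 48 h, 30 °C, with growth assessed per concentration. MIC is the lowest tested level showing no growth. Amphotericin B positive control.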

Aspergillus fumigatus [3] = assay: Antifungal activity against Aspergillus fumigatus at 2 ug/mL after 48 hrs; type: functional, organism-based
Outline: (§3)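 A. fumigatus spores gently scraped from fungal growth and used as inoculum in a 96-well adaptation of the NCCLS protocol. Pure compounds at final 50, 10 and 2 μg/mL. Incubated 48 h at 30 °C, with growth read at each concentration. MIC is the lowest tested concentration without growth. Amphotericin B positive control.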

Candida albicans [4] = assay: Antifungal activity against Candida albicans after 24 hrs; type: functional; outline: as §1
Cryptococcus neoformans [5] = assay: Antifungal activity against Cryptococcus neoformans after 48 hrs; type: functional; outline: as §2
Aspergillus fumigatus [6] = assay: Antifungal activity against Aspergillus fumigatus after 48 hrs; type: functional; outline: as §3

Row | MIC (Candida albicans [4]) | MIC (Cryptococcus neoformans [5]) | MIC (Aspergillus fumigatus [6]) | SMILES | also measured
1 |  |  |  | C[C@@H]1[C@H](O)[C@@H](C)/C=C/C=C/C=C/C=C/C=C/C=C/C=C/[C@H](O[C@@H]2O[C@H](C)[C@@H](O)[C@H](N)[C@@H]2O)C[C@@H]2O[C@](O)(C[C@@H](O)C[C@@H](O)[C@H](O)CC[C@@H](O)C[C@@H](O)CC(=O)O[C@H]1C)C[C@H](O)[C@H]2C(=O)O | Activity (Candida albicans [1]): Active; Activity (Cryptococcus neoformans [2]): Active; Activity (Aspergillus fumigatus [3]): Active
2 | > 50 µg/mL | 50 µg/mL (≈ 47.8 µM) | > 50 µg/mL | CC(C)=C[C@H]1C[C@](C)(O)[C@@H]2[C@H]3CC[C@@H]4[C@@]5(C)CC[C@H](O[C@@H]6OC[C@H](O)[C@H](O[C@@H]7O[C@H](CO)[C@@H](O)[C@H](O)[C@H]7OC(=O)/C=C/c7ccc(O)cc7)[C@H]6O[C@@H]6O[C@@H](CO)[C@H](O)[C@H]6O)C(C)(C)[C@@H]5CC[C@@]4(C)[C@@]34CO[C@@]2(C4)O1 | 
3 |  |  |  | CC(C)=C[C@H]1C[C@](C)(O)[C@@H]2[C@H]3CC[C@@H]4[C@@]5(C)CC[C@H](O[C@@H]6OC[C@H](O)[C@H](O[C@@H]7O[C@H](CO)[C@@H](O)[C@H](O)[C@H]7O)[C@H]6O[C@@H]6O[C@@H](COC(=O)CC(=O)O)[C@H](O)[C@H]6O)C(C)(C)[C@@H]5CC[C@@]4(C)[C@@]34CO[C@@]2(C4)O1 | Activity (Candida albicans [4]): inactive; Activity (Cryptococcus neoformans [5]): inactive; Activity (Aspergillus fumigatus [6]): inactive
4 | 50 µg/mL (≈ 55.6 µM) | 50 µg/mL (≈ 55.6 µM) | 50 µg/mL (≈ 55.6 µM) | CC(C)=C[C@H]1C[C@](C)(O)[C@@H]2[C@H]3CC[C@@H]4[C@@]5(C)CC[C@H](O[C@@H]6OC[C@H](O)[C@H](O[C@@H]7O[C@H](CO)[C@@H](O)[C@H](O)[C@H]7O)[C@H]6O[C@@H]6O[C@@H](CO)[C@H](O)[C@H]6O)C(C)(C)[C@@H]5CC[C@@]4(C)[C@@]34CO[C@@]2(C4)O1 | 
